Published values gathered from unrelated publications.
Compare with care: the assays were run in different laboratories.
Target: Tyrosine-protein kinase Mer (MERTK, Homo sapiens, UniProt Q12866)
One construct used (Q12866 21-999): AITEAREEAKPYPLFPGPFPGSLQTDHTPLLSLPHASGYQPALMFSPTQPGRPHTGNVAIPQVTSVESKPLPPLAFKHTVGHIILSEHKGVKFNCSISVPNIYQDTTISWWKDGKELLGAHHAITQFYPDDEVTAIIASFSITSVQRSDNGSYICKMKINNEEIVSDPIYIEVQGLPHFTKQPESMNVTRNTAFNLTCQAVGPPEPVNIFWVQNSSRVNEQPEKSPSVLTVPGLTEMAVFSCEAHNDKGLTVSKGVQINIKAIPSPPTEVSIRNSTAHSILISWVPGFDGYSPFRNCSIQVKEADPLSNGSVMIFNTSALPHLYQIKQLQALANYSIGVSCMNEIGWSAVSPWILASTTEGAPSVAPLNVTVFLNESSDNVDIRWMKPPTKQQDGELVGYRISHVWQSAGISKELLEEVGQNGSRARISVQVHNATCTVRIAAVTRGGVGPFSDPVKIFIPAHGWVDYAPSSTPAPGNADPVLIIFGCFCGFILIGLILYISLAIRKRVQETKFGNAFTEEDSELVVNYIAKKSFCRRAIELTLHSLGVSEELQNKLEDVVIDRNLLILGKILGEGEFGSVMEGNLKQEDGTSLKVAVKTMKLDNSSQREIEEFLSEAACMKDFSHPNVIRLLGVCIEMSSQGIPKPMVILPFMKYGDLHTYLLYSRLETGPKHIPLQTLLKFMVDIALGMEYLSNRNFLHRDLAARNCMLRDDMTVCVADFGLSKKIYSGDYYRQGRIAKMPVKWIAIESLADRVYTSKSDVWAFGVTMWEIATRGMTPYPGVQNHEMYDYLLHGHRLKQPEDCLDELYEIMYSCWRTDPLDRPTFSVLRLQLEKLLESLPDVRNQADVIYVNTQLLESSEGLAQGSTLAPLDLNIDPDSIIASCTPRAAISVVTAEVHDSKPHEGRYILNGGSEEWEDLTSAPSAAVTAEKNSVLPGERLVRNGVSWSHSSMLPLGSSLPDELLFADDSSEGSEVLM

With `Cc1ccc(C(=O)NCc2ccsc2)cc1C#Cc1cn(C(C)C)c2ncnc(N)c12` the activity vs control was 71% (enzyme activity; inhibitor; 1 µM).
For `CCCOc1ccc([C@H]2[C@H](C(=O)O)[C@@H](c3ccc4c(c3)OCO4)CN2CC(=O)Nc2c(CC)cccc2CC)cc1`, the remaining binding was 87% (cell-free assay; competition with immobilised ligand; 1 µM).
`CCN(CC)c1ccc(C2=NNC(=O)CC2C)cc1[N+](=O)[O-]` (stereo not drawn) gave a remaining activity of 97% (enzyme activity; inhibitor; 10 µM).
With `Cn1nc(C(F)(F)F)cc1-c1cnc(N2CCc3cc(S(=O)(=O)Nc4c(F)cc(Cl)cc4F)cc(N4CCCC4=O)c32)nc1` the remaining binding was 100% (cell-free assay; competition with immobilised ligand; 1 µM).
`Nc1ncnc2occ(-c3ccc(NC(=O)Nc4cc(C(F)(F)F)ccc4F)cc3)c12` gave a remaining signal of 0.25% (cell-free assay; 20 µM).
With `COc1cc(Cl)c(C(=O)N[C@@H](CN[C@H]2CC[C@@H](N)CC2)Cc2ccc(C#N)cc2)cc1-c1ccc(CN[C@H](C)c2ccc(C)cc2)o1` the remaining activity was 99% (enzyme activity; inhibitor; 1 µM).
`Cn1c2c(c3ccc(Cl)c(Cl)c31)C(C#N)C1(CCNCC1)NC2=O` (racemic) gave a ΔTm of 0.5 °C (thermal stability; DSF; 10 µM).
The remaining signal of `N#CCCc1ccc2c(c1)-c1[nH]c3ccc([N+](=O)[O-])cc3c1CC(=O)N2` is reported as 77.5% (cell-free assay; 0.5 µM).
With `Cn1c2c(c3ccccc31)C(C#N)C(C)(C)NC2=O` (stereo not drawn) the ΔTm was 0.8 °C (thermal stability; DSF; 10 µM).
For `COc1ccc2c(O[C@@H]3C[C@H]4C(=O)N[C@]5(C(=O)O)CC5/C=C\CCCCC[C@H](NC(=O)OC5CCCC5)C(=O)N4C3)cc(-c3csc(NC(=O)C(C)C)n3)nc2c1C` (stereo partly drawn), the remaining binding was 70% (cell-free assay; competition with immobilised ligand; 1 µM).
For `O=C(Nc1cnn(-c2csc(C(=O)NC3COC3)c2)c1)Nc1c(F)cccc1Cl`, the remaining activity was 77.1% (enzyme activity; inhibitor; 5 µM).
`Cn1c2c(Cl)c(Cl)ccc2c2cc[nH]c(=O)c21` has a ΔTm of 1.3 °C (thermal stability; DSF; 10 µM).
For `CNC(=O)Nc1ccc2c(c1)[C@@]1(CC2)OC(=O)N(CC(=O)N(Cc2ccc(F)cc2)[C@@H](C)C(F)(F)F)C1=O`, the remaining binding was 100% (cell-free assay; competition with immobilised ligand; 1 µM).
The inhibition of `CCN(CC)CCNC(=O)c1c(C)[nH]c(/C=C2\C(=O)Nc3ccc(F)cc32)c1C` is reported as 98% (enzyme activity; inhibitor; 10 µM).
`CNCc1ccccc1-c1csc([C@@H](C)Nc2nc(C)nc3cc(OC)c(OC)cc23)c1` has a remaining binding of 61% (cell-free assay; competition with immobilised ligand; 1 µM).
The remaining activity of `CC(C)(C)c1nc2c(s1)c1nc(N)ncc1c1ccc(NS(=O)(=O)c3c(F)cccc3F)c(F)c12` is reported as 124% (enzyme activity; inhibitor; radiometric; 1 µM).
The inhibition of `COc1cc2ncnc(Nc3ccc(Oc4ccccc4)cc3C)c2cc1OC` is reported as 87% (enzyme activity; inhibitor; 1 µM).
With `CN(C)C(=O)Cn1cc(-c2nc([C@@](C)(c3ccc(-c4cnc(N)nc4)cc3)C3CC3)no2)cn1` the remaining binding was 100% (cell-free assay; competition with immobilised ligand; 1 µM).
`Cc1cc(NC(=O)c2cccc3cc(-c4cccc5[nH]nc(N)c45)ccc23)ccc1F` gave an activity vs control of 96% (enzyme activity; inhibitor; 0.1 µM).
`CC(C)(O)c1cncc(-c2nc3ccc(F)cc3n2C2CC2)c1` has a remaining binding of 96% (cell-free assay; competition with immobilised ligand; 1 µM).
With `CNC(=O)c1cc(Oc2ccc(NC(=O)Nc3ccc(Cl)c(C(F)(F)F)c3)cc2)ccn1` the inhibition was 82% (enzyme activity; inhibitor; 10 µM).
The remaining activity of `Cc1cnc(NC2CCOCC2)nc1-n1cnc(C(=O)NC(CN)c2cc(F)cc(Cl)c2)c1` (stereo not drawn) is reported as 96% (enzyme activity; inhibitor; radiometric; 1 µM).
`CCN1CCC2(CC1)NC(=O)c1c(c3ccc(Cl)c(Cl)c3n1C)C2C#N` (racemic) has a ΔTm of 1 °C (thermal stability; DSF; 10 µM).
The remaining activity of `CCCOc1ccc(OC)c(F)c1C(=O)c1ccc(C(=O)N[C@@H]2CNC[C@H]2NC(=O)c2ccc3[nH]ncc3c2)cc1` is reported as 36% (enzyme activity; inhibitor; 10 µM).
`Cc1ccc(Nc2nccc(N(C)c3ccc4c(C)n(C)nc4c3)n2)cc1S(N)(=O)=O` gave an inhibition of 87% (enzyme activity; inhibitor; 10 µM).
`CCCCN(CCCC)C(=O)CN1C[C@@H](c2cc(OC)c3c(c2)OCO3)[C@H](C(=O)O)[C@H]1CC(C)(C)CCC` has a remaining binding of 100% (cell-free assay; competition with immobilised ligand; 1 µM).
For `Cn1c2c(c3ccc(Cl)c(Cl)c31)C(C#N)C1(CCCC1)NC2=O` (stereo not drawn), the ΔTm was -0.5 °C (thermal stability; DSF; 10 µM).
`Cc1ccc(NC(=O)c2ccc(C)c(C(F)(F)F)c2)cc1C#Cc1nn(C2CCC(O)CC2)c2ncnc(N)c12` (stereo not drawn) has a remaining signal of 0% (cell-free assay; 10 µM).
With `Cn1c2c(Cl)c(Cl)ccc2c2cc(N)[nH]c(=O)c21` the ΔTm was 0.1 °C (thermal stability; DSF; 10 µM).
`O=C1Nc2ccc(Cl)cc2C1=Cc1cc(Cl)c(O)c(Cl)c1` has a remaining signal of 88.4% (cell-free assay; 0.5 µM).
